{"source": "ChEMBL document CHEMBL1123180", "about": "“Improved glucose tolerance in rats treated with oxazolidinediones” (1986)", "note": "Calls of active or inactive are those of the source. No cut-off for these calls is given here."}
{"system": "Rattus norvegicus", "experiment": "Ability to lower blood sugar level at the dose of 100 mg/kg in fasted rats, by using glucose tolerance test(GTT); NA=Inactive", "assay_type": "functional, organism-based", "parameters": "dose 100 mg/kg", "conditions": "not given", "summary_of_the_method": "(§1)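 Male albino rats, groups of five or six, fasted 18–24 h. Glucose 1 g/kg given ip; test drug (0.1 to 100 mg/kg) or water (controls) given orally. Tail-vein blood sampled over 0–3 h; glucose (mg/100 mL) measured by Autoanalyser ferricyanide method. Value is percent lowering of blood glucose vs controls at 0.5 h; a lowering of ≥9% is needed for P = 0.05.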"}
{"compound": "Nc1ccc(C2OC(=O)NC2=O)cc1", "note": "(stereo not drawn)", "Blood sugar lowering": "inactive"}
{"system": "Rattus norvegicus", "experiment": "Compound was tested for the ability to lower blood sugar level at the dose of 0.63 mg/kg in fasted rats, by using glucose tolerance test(GTT)", "assay_type": "functional", "conditions": "not given", "summary_of_the_method": "as §1", "units": {"Blood sugar lowering": "%"}}
{"compound": "COc1cccc(Cl)c1C1OC(=O)NC1=O", "note": "(stereo not drawn)", "Blood sugar lowering": 11}
{"system": "Rattus norvegicus", "experiment": "Ability to lower blood sugar level at the dose of 100 mg/kg in fasted rats, by using glucose tolerance test(GTT)", "assay_type": "functional", "conditions": "not given", "summary_of_the_method": "as §1", "units": {"Blood sugar lowering": "%"}}
{"compound": "COc1ncccc1C(=O)NCCc1ccc(C2OC(=O)NC2=O)cc1", "note": "(stereo not drawn)", "Blood sugar lowering": 26}
{"compound": "O=C1NC(=O)C(c2ccccc2OCc2ccccc2)O1", "note": "(stereo not drawn)", "Blood sugar lowering": 11}
{"compound": "O=C1NC(=O)C(c2cccc(Cl)c2)O1", "note": "(stereo not drawn)", "Blood sugar lowering": 26}
{"compound": "O=C1NC(=O)C(c2ccc(F)cc2)O1", "note": "(stereo not drawn)", "Blood sugar lowering": 21}
{"compound": "COc1ccc(C2OC(=O)NC2=O)cc1", "note": "(stereo not drawn)", "Blood sugar lowering": 19}
{"compound": "CCOc1ccc(C2OC(=O)NC2=O)cc1", "note": "(stereo not drawn)", "Blood sugar lowering": 18}
{"compound": "O=C1NC(=O)C(c2ccc3c(c2)OCO3)O1", "note": "(stereo not drawn)", "Blood sugar lowering": 18}
{"compound": "Cc1ccc(C2OC(=O)NC2=O)cc1", "note": "(stereo not drawn)", "Blood sugar lowering": 10}
{"compound": "O=C1NC(=O)C(c2ccc(OCc3ccccc3)cc2)O1", "note": "(stereo not drawn)", "Blood sugar lowering": 20}
{"compound": "O=C1NC(=O)C(c2cccc(Oc3ccccc3)c2)O1", "note": "(stereo not drawn)", "Blood sugar lowering": 12}
{"system": "Rattus norvegicus", "experiment": "Ability to lower blood sugar level at the dose of 10 mg/kg in fasted rats, by using glucose tolerance test(GTT)", "assay_type": "functional", "conditions": "not given", "summary_of_the_method": "as §1", "units": {"Blood sugar lowering": "%"}}
{"compound": "O=C1NC(=O)C(c2cccc(F)c2)O1", "note": "(stereo not drawn)", "Blood sugar lowering": 10}
{"compound": "COc1c(C)cc(Cl)cc1C1OC(=O)NC1=O", "note": "(stereo not drawn)", "Blood sugar lowering": 17}
{"compound": "O=C1NC(=O)C(c2ccccc2Cl)O1", "note": "(stereo not drawn)", "Blood sugar lowering": 11}
{"compound": "COc1c(F)cc(C)cc1C1OC(=O)NC1=O", "note": "(stereo not drawn)", "Blood sugar lowering": 17}
{"compound": "Cc1ccccc1C1OC(=O)NC1=O", "note": "(stereo not drawn)", "Blood sugar lowering": 14}
{"compound": "Cc1cccc(C)c1C1OC(=O)NC1=O", "note": "(stereo not drawn)", "Blood sugar lowering": 13}
{"compound": "O=C1NC(=O)C(c2c(F)cccc2Cl)O1", "note": "(stereo not drawn)", "Blood sugar lowering": 12}
{"compound": "O=C1NC(=O)C(c2cccc(C(F)(F)F)c2)O1", "note": "(stereo not drawn)", "Blood sugar lowering": 17}
{"compound": "COc1ccc(Cl)c(C)c1C1OC(=O)NC1=O", "note": "(stereo not drawn)", "Blood sugar lowering": 12}
{"compound": "O=C1NC(=O)C(c2ccccc2C(F)(F)F)O1", "note": "(stereo not drawn)", "Blood sugar lowering": 11}
{"compound": "COc1c(Cl)cc(F)cc1C1OC(=O)NC1=O", "note": "(stereo not drawn)", "Blood sugar lowering": 15}
{"compound": "COc1cccc(OC)c1C1OC(=O)NC1=O", "note": "(stereo not drawn)", "Blood sugar lowering": 12}
{"compound": "COc1ccc(C)cc1C1OC(=O)NC1=O", "note": "(stereo not drawn)", "Blood sugar lowering": 21}
{"compound": "COc1cccc(C)c1C1OC(=O)NC1=O", "note": "(stereo not drawn)", "Blood sugar lowering": 10}
{"system": "Rattus norvegicus", "experiment": "Ability to lower blood sugar level at the dose of 25 mg/kg in fasted rats, by using glucose tolerance test(GTT); NA=Inactive", "assay_type": "functional, organism-based", "parameters": "dose 25 mg/kg", "conditions": "not given", "summary_of_the_method": "as §1"}
{"compound": "COc1ccc(N)cc1C1OC(=O)NC1=O", "note": "(stereo not drawn)", "Blood sugar lowering": "inactive"}
{"compound": "COc1ccc(C(=O)O)cc1C1OC(=O)NC1=O", "note": "(stereo not drawn)", "Blood sugar lowering": "inactive"}
{"compound": "CS(=O)(=O)Nc1ccccc1C1OC(=O)NC1=O", "note": "(stereo not drawn)", "Blood sugar lowering": "inactive"}
{"compound": "COc1cccc(C(F)(F)F)c1C1OC(=O)NC1=O", "note": "(stereo not drawn)", "Blood sugar lowering": "inactive"}
{"compound": "O=C1NC(=O)C(c2c(Cl)cccc2OCc2ccccc2)O1", "note": "(stereo not drawn)", "Blood sugar lowering": "inactive"}
{"compound": "COc1ccc(CCn2ccnc2)cc1C1OC(=O)NC1=O", "note": "(stereo not drawn)", "Blood sugar lowering": "inactive"}
{"compound": "O=C1NC(=O)C(c2ccccc2NS(=O)(=O)c2ccccc2)O1", "note": "(stereo not drawn)", "Blood sugar lowering": "inactive"}
{"compound": "O=C1NC(=O)C(c2ccccc2OCCn2ccnc2)O1", "note": "(stereo not drawn)", "Blood sugar lowering": "inactive"}
{"compound": "COc1ccc(C(N)=O)cc1C1OC(=O)NC1=O", "note": "(stereo not drawn)", "Blood sugar lowering": "inactive"}
{"compound": "O=C1NC(=O)C(c2c(Cl)cccc2[N+](=O)[O-])O1", "note": "(stereo not drawn)", "Blood sugar lowering": "inactive"}
{"compound": "COc1ccc(-c2ccccc2)cc1C1OC(=O)NC1=O", "note": "(stereo not drawn)", "Blood sugar lowering": "inactive"}
{"compound": "O=C(Nc1ccccc1C1OC(=O)NC1=O)NC1CCCCC1", "note": "(stereo not drawn)", "Blood sugar lowering": "inactive"}
{"compound": "O=C1NC(=O)C(c2c(F)cccc2C(F)(F)F)O1", "note": "(stereo not drawn)", "Blood sugar lowering": "inactive"}
{"compound": "COc1cccc(N)c1C1OC(=O)NC1=O", "note": "(stereo not drawn)", "Blood sugar lowering": "inactive"}
{"compound": "COc1ccc(S(=O)(=O)NC(=O)NC2CCCCC2)cc1C1OC(=O)NC1=O", "note": "(stereo not drawn)", "Blood sugar lowering": "inactive"}
{"compound": "COc1cccc(NC(C)=O)c1C1OC(=O)NC1=O", "note": "(stereo not drawn)", "Blood sugar lowering": "inactive"}
{"system": "Rattus norvegicus", "experiment": "(§2) Ability to lower blood sugar level at the dose of 2.5 mg/kg in fasted rats, by using glucose tolerance test(GTT)", "assay_type": "functional", "conditions": "not given", "summary_of_the_method": "as §1", "units": {"Blood sugar lowering": "%"}}
{"compound": "COc1ccc(F)cc1C1OC(=O)NC1=O", "note": "(stereo not drawn)", "Blood sugar lowering": 15}
{"compound": "C=CCOc1cccc(Cl)c1C1OC(=O)NC1=O", "note": "(stereo not drawn)", "Blood sugar lowering": 17}
{"compound": "COc1ccc(C)cc1C1OC(=O)NC1=O", "note": "(stereo not drawn)", "Blood sugar lowering": 10}
{"system": "Rattus norvegicus", "experiment": "as §2", "assay_type": "functional", "conditions": "2.5 mg/kg", "summary_of_the_method": "as §1", "units": {"Blood sugar lowering": "%"}}
{"compound": "COc1ccc(Cl)cc1C1OC(=O)NC1=O", "note": "(single isomer, unassigned; (+))", "Blood sugar lowering": 12}
{"compound": "COc1ccc(Cl)cc1C1OC(=O)NC1=O", "note": "(single isomer, unassigned; (-))", "Blood sugar lowering": 26}
{"system": "Rattus norvegicus", "experiment": "Compound was tested for the ability to lower blood sugar level at the dose of 25 mg/kg in fasted rats, by using glucose tolerance test(GTT)", "assay_type": "functional", "conditions": "not given", "summary_of_the_method": "as §1", "units": {"Blood sugar lowering": "%"}}
{"compound": "COc1ccc([N+](=O)[O-])cc1C1OC(=O)NC1=O", "note": "(stereo not drawn)", "Blood sugar lowering": 17}
